Holding throughout (format): protein assay
Substrate in data set [1]: O=[N+]([O-])c1ccc(O[C@H]2O[C@H](CO)[C@@H](O)[C@H](O)[C@@H]2O)cc1
In words: (§1) Ratio of Kcat to Km for Bacteroides thetaiotaomicron GH92 alpha-mannosidase GH92 alpha-mannosidase 4093 assessed as mannose release after 16 hrs by HPLC.

Substrate in data set [2]: OC[C@H]1O[C@H](O[C@H]2[C@H](O)[C@H](O)[C@@H](O)O[C@@H]2CO)[C@@H](O)[C@@H](O)[C@@H]1O
Described as §1.

Substrate in data set [3]: O=[N+]([O-])c1ccc(O[C@H]2O[C@H](CO)[C@@H](O)[C@H](O)[C@@H]2O)cc1
In words: (§2) Activity of Bacteroides thetaiotaomicron GH92 alpha-mannosidase GH92 alpha-mannosidase 4093 assessed as mannose release after 16 hrs by HPLC. In short, it runs like this:
(§3)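 Yeast mannan or ovalbumin (mostly high-mannose N-glycans) at 1 mg ml−1 was incubated with recombinant IMAC-purified enzyme from E. coli. The methods give enzyme at 2 μM and the table footnote gives 1 μM. Buffer was 100 mM sodium HEPES pH 7.0 with 1 mg ml−1 BSA and 2 mM CaCl2. Aliquots were taken at 1 and 16 h and boiled 10 min. Mannose was measured by HPLC and scored by signal: >500 nC +++, 200–500 ++, <200 +.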

Substrate in data set [4]: OC[C@H]1O[C@H](O[C@H]2[C@H](O)[C@H](O)[C@@H](O)O[C@@H]2CO)[C@@H](O)[C@@H](O)[C@@H]1O
The data set is described as §2. The procedure, abridged: as §3

Substrate in data set [5]: O=[N+]([O-])c1ccc(O[C@H]2O[C@H](CO)[C@@H](O)[C@H](O)[C@@H]2O)cc1
In words: (§4) Ratio of Kcat to Km for Bacteroides thetaiotaomicron GH92 alpha-mannosidase GH92 alpha-mannosidase 4092 assessed as mannose release after 16 hrs by HPLC.

Substrate in data set [6]: OC[C@H]1O[C@H](O[C@H]2[C@@H](O)[C@H](O)[C@@H](CO)O[C@@H]2O)[C@@H](O)[C@@H](O)[C@@H]1O
The description is as §4.

Substrate in data set [7]: OC[C@H]1O[C@H](O[C@H]2[C@@H](O)[C@H](O)[C@@H](CO)O[C@@H]2O)[C@@H](O)[C@@H](O)[C@@H]1O
In words: Activity of Bacteroides thetaiotaomicron GH92 alpha-mannosidase GH92 alpha-mannosidase 4092 assessed as mannose release after 16 hrs by HPLC. The procedure, abridged: as §3

Substrate in data set [8]: O=[N+]([O-])c1ccc(O[C@H]2O[C@H](CO)[C@@H](O)[C@H](O)[C@@H]2O)cc1
In words: (§5) Ratio of Kcat to Km for Bacteroides thetaiotaomicron GH92 alpha-mannosidase GH92 alpha-mannosidase 3994 assessed as mannose release after 16 hrs by HPLC.

Substrate in data set [9]: OC[C@H]1O[C@H](O[C@H]2[C@H](O)[C@H](O)[C@@H](O)O[C@@H]2CO)[C@@H](O)[C@@H](O)[C@@H]1O
The data set is described as §5.

Substrate in data set [10]: O=[N+]([O-])c1ccc(O[C@H]2O[C@H](CO)[C@@H](O)[C@H](O)[C@@H]2O)cc1
In words: Activity of Bacteroides thetaiotaomicron GH92 alpha-mannosidase GH92 alpha-mannosidase 3994 assessed as mannose release after 16 hrs by HPLC.

B1: Alpha-1,2-mannosidase family protein (BT_4093) (Bacteroides thetaiotaomicron), Q8A0C8 (protein)
chain: MKHKFLFILLFSLVLEGMVTTQAVAGDYVHQVNTLIGTKGTGLTSGYLYPGATYPYGMVQFTPSYFSKRSGFVINQLSGGGCEHMGNFPTFPVKGKLKMSPDNILNYRINVSEEKGHAGYYEAMVQEDIKAKLTVTERTGMASYEYPADQQYGTIIIGGGISATPIEQAAIVITAPNKCEGYAEGGNFCGLRTPYKVYFVAEFDTDAFETGTWKREELMPNTTFAEGEYSGVYFTFDVNKKKNIQYKIGVSYVSVENARENLKAENAEWDFQKIQNQAEAKWNHYLGMIEVEGTNPDRTTQFYTHLYRSFIHPNVCSDVNGEYMGADFRVHKSRSKHYTSFSNWDTYRTQIQLLSMLDPEVASDIVISHQLFAEQSGGSFPRWVMANIETGVMQGDPTPILIANAYAFGARNYDPKPIFKIMRKGAEEPGSKSQDVETRPGLKQYLDKGYYNASIQLEYTSADFAIGQFALHAVGDEFASWRYFHFARSWKNLYNSDTGWLQSRNPDGSWKSLGEDFRESTYKNYFWMVPYDIAGLVEIIGGKEKAEKRLDEFFTRLDAGYNDAWFASGNEPSFHIPWIYNWIGRPYKTQEIINRVLNEQYSSKIDGLPGNDDLGTMGAWYVFACIGLYPEIPGVGGFTVNTPIFSSVKVHLKKGDIVIKGGSEKDIYIKSMKLNGKSYESTWIDWDQLNSGATIEYRTSGKPDMKWGAKVVPPSFP
For B1, the figures for the kcat/Km in data set [1] and in data set [2] were 9.08 M⁻¹ s⁻¹ and 38.3 M⁻¹ s⁻¹, respectively. Further, the Km amounted to 1300 µM in data set [3] and 35000 µM in data set [4]. The turnover number (kcat) in data set [3] was determined as 0.0112 s⁻¹; in data set [4], 1.33 s⁻¹.

B2: Alpha-1,2-mannosidase (BT_4092) (Bacteroides thetaiotaomicron), Q8A0C9 (protein)
chain: MKKLVYLIIFFLYSTVMNAQLKDLVQYVNTLQGTDSNFGLSYGNTYPTTGMPYGMHMWSAQTGKNGDGFKYMYAVDKIRAFSQSHQCSPWVSDYAVYSFMPMVGELVVNQDARATKFSHDNEIAKPHYYKVTFDNGITTEMAPTTRGVHLRFSYPTTGDAYLVLDGYTDMSEIKIDPAKRQISGWVNNQRFVNDSKSFRNYFVVQFDKPFEDYGVWENQKDEVFPQKLDGAGKGYGAFIKFKKGSKVQAKAASSYISAEQALITLNKELGKDKNLEVTKARGQKTWNEVLNRIVVEGCTDEQMKTFYSCLFRANLFSRKFYERKENGEPYYYSPYNGKIYDGYMYTDNGFWDTFRSQFPLTNILHPTMQGRYMNALLAAQEQCGWLPSWSSPGETGGMLGNHSISLLADAWAKGIRDFDPEKALKAYAHEAMNKGPWGGANGRGFWKEYFQLGYVPYPESMGSSAQTMEYAYDDFCGYQLAKMVGNKHYQEVFARQMYNYKNVFDKSIGFMRGKGVDGKWQEPFDPLEWGGPFCEGNAWHYTWSVFHDVQGLIDLFGSDEKFTTKIDSVFTIPNIIKPGTYGGVIHEMKEMELANMGQYAHGNQPIQHMPYLYCYAGQPWKTQYWVRQIVERLYNSTEKGYPGDEDQGGMSSWYILSSLGIYAVCPGTDEYVIGSPLFKKATITMENGNKFVIEAPENSKENLYIQSATLNGRLLDKNYIHYDDIAEGGVLKFEMGSQPNKERCTSKYAAPFSLSKE
Regarding B2, the kcat/Km in data set [5] was 1.12 M⁻¹ s⁻¹. Also, in [6], the specificity constant (kcat/Km) worked out at 900 M⁻¹ s⁻¹. Also, in data set [7], the Km came out at 2000 µM and the kcat was determined as 1.83 s⁻¹.

B3: Alpha-1,2-mannosidase (BT_3994) (Bacteroides thetaiotaomicron), Q8A0M7 (protein)
chain: MKTPIYLLLIVCIFASCNTKQTQAEIDYTSYVNPFIGTDFTGNTYPGAQAPFGMVQLSPDNGLPGWDRISGYFYPDSTIAGFSHTHLSGTGAGDLYDISFMPVTLPYKEAEAPLGIYSKFSHDEESAYAGYYQVRLKDYHINVELTATERCGIQRYTFPKAEAAIFLNLKKAMNWDFTNDSHIEVVDSVTIQGYRYSDGWARDQRIYFRTRFSKPFDKVELDTTAIIKDKQHIGTAVIARFDFHTEEGEQILVNTAISGVSMEGAAKNLQAEVPENDFDKYLAETKANWNRQLGKIEVEGDNQDDKVNFYTALYHSMIAPTIYSDVDGAYYGPDKKVHQSDGWVNYSTFSLWDTYRAAHPLFTYTEPERVNDMVKSFIAFFEQNGRLPVWNFYGSETDMMIGYHAVPVIVDAYLKGIGNFDAEKALAACVATANLDNYRGIGLYKQLGYIPYNVTDHYNAENWSLSKTLEYAFDDYCIAEMANKMGKKEIADEFYKRSQNYKNVYNPATSFMQPRDDKGNFIKDFKADEYTPHICESNGWQYFWSVQHDIDGLIDLTGGKNRFAEKLDSMFTYHPAADEELPIFSTGMIGQYAHGNEPSHHVIYLFNAVGQQNLTQKYVAKVMNELYKNEPAGLCGNEDCGQMSAWYVFSAMGFYPVNPVSGKYEIGTPLFPEMKLHLANGKTFTVLAPKVSKENIYIQSIKVDGQPYNKTYLTHEQIMSGTTVEFEMGNTPLVEVEFEEQTQ
In the case of B3, in data set [8], the kcat/Km was determined as 433 M⁻¹ s⁻¹. Also, the kcat/Km in data set [9] was determined as 0.0833 M⁻¹ s⁻¹. In data set [10], the Km was 3700 µM and the catalytic constant (kcat) came to 1.57 s⁻¹.
